Active and inactive are the calls of the source. No cut-off for these calls is given here.
Columns and labels:
[1] = tested on: K562; experiment: Antiproliferative activity against human K562 cells assessed as reduction in cell viability after 48 hrs by MTT assay; format: functional, cell-based; conditions: K562, 48 h
[2] = tested on: HEL; experiment: Antiproliferative activity against HEL cells harboring JAK2 V617F mutant assessed as reduction in cell viability after 48 hrs by MTT assay; format: functional, cell-based; conditions: Homo sapiens
[3] = molecular target: T1, Protein deacetylase HDAC6 (Homo sapiens, UniProt Q9UBN7); experiment: Inhibition of recombinant human HDAC6 using p53 (379 to 382 residues) derived fluorogenic peptide RHKKAc as substrate
T1 sequence (Q9UBN7 whole entry): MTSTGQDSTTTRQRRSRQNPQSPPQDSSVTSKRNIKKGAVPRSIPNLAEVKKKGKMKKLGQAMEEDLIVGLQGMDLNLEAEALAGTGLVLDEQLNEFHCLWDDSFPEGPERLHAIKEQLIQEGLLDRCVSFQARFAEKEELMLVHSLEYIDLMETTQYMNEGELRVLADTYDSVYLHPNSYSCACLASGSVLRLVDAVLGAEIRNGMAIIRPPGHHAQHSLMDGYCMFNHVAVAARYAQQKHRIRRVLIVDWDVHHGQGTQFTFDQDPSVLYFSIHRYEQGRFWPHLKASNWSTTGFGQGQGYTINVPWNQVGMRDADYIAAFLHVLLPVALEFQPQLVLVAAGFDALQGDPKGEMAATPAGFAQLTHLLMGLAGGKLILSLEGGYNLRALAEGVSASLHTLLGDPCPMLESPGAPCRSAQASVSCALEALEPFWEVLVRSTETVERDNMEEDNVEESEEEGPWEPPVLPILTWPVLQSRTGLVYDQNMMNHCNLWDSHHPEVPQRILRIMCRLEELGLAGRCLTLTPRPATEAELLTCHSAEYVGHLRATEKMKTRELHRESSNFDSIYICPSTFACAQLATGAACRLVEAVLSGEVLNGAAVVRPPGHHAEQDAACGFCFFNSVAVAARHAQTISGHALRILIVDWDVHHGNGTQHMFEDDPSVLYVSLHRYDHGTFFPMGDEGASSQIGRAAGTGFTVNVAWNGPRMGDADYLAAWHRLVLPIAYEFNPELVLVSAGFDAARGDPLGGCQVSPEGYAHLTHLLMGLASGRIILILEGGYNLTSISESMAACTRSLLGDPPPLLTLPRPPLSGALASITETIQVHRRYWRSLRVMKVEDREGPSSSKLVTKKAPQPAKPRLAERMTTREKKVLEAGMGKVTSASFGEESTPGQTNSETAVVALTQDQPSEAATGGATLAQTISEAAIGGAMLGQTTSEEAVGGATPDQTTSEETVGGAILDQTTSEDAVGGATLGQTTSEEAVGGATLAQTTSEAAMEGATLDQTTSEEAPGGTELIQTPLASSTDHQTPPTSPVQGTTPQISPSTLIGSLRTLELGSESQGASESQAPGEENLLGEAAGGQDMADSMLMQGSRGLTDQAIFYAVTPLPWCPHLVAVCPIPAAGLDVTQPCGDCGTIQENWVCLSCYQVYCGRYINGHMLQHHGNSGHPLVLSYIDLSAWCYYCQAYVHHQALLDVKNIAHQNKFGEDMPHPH

[4] = tested on: MOLT-4; experiment: Antiproliferative activity against human MOLT4 cells assessed as reduction in cell viability after 48 hrs by MTT assay; format: functional, cell-based; conditions: MOLT-4, 48 h
Summary of the method: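 Cells kept in RPMI1640 with 10% FBS at 37 °C, 5% CO2. Seeded and grown for 12 h, then exposed to a range of compound concentrations for 48 h. 0.5% MTT added for 4 h, formazan dissolved in DMSO, absorbance read at 570 nm.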

[5] = tested on: Jurkat; experiment: Antiproliferative activity against human Jurkat cells assessed as reduction in cell viability after 48 hrs by MTT assay; format: functional, cell-based
[6] = tested on: HEL; experiment: Synergistic antiproliferative activity against HEL cells harboring JAK2 V617F mutant assessed as reduction in cell viability after 48 hrs in presence of SAHA by MTT assay; format: functional, cell-based; conditions: Homo sapiens
[7] = tested on: K562; experiment: Synergistic antiproliferative activity against human K562 cells assessed as reduction in cell viability after 48 hrs in presence of SAHA by MTT assay; format: functional, cell-based; conditions: K562, 48 h
[8] = tested on: HEL; experiment: Synergistic antiproliferative activity against HEL cells harboring JAK2 V617F mutant assessed as combination index after 48 hrs in presence of SAHA by MTT assay; format: functional, Homo sapiens
[9] = tested on: K562; experiment: Synergistic antiproliferative activity against human K562 cells assessed as combination index after 48 hrs in presence of SAHA by MTT assay; format: functional
[10] = tested on: HEL; experiment: Induction of apoptosis in HEL cells assessed as viable cells at 1 uM after 24 hrs by Annexin-V/propidium iodide staining-based flow cytometric analysis (reference value: 87.5%); format: functional, Homo sapiens
[11] = tested on: HEL; experiment: Induction of apoptosis in HEL cells assessed as early apoptotic cells at 1 uM after 24 hrs by Annexin-V/propidium iodide staining-based flow cytometric analysis (reference value: 12.5%); format: functional, Homo sapiens
[12] = tested on: HEL; experiment: Induction of apoptosis in HEL cells assessed as late apoptotic cells at 1 uM after 24 hrs by Annexin-V/propidium iodide staining-based flow cytometric analysis (reference value: 0.023%); format: functional, Homo sapiens
[13] = tested on: HEL; experiment: Induction of apoptosis in HEL cells assessed as necrotic apoptotic cells at 1 uM after 24 hrs by Annexin-V/propidium iodide staining-based flow cytometric analysis (reference value: 0.011%); format: functional, Homo sapiens
[14] = tested on: K562; experiment: Induction of apoptosis in human K562 cells assessed as viable cells at 1 uM after 24 hrs by Annexin-V/propidium iodide staining-based flow cytometric analysis (reference value: 85.7%); format: functional
[15] = tested on: K562; experiment: Induction of apoptosis in human K562 cells assessed as early apoptotic cells at 1 uM after 24 hrs by Annexin-V/propidium iodide staining-based flow cytometric analysis (reference value: 7.55%); format: functional
[16] = tested on: K562; experiment: Induction of apoptosis in human K562 cells assessed as late apoptotic cells at 1 uM after 24 hrs by Annexin-V/propidium iodide staining-based flow cytometric analysis (reference value: 5.87%); format: functional
[17] = tested on: K562; experiment: Induction of apoptosis in human K562 cells assessed as necrotic apoptotic cells at 1 uM after 24 hrs by Annexin-V/propidium iodide staining-based flow cytometric analysis (reference value: 0.827%); format: functional
[18] = tested on: HEL; experiment: Antitumor activity against HEL cells xenografted in BALB/c nu mouse assessed as reduction in tumor volume at 100 mg/kg/day, ip administered for 16 days and measured every 3 days during compound dosing by caliper method relative to control; format: functional, Homo sapiens; conditions: read-out: TGI
[19] = tested on: HEL; experiment: Antitumor activity against HEL cells xenografted in BALB/c nu mouse assessed as tumor growth inhibition at 70 mg/kg/day, ip administered for 16 days and measured every 3 days during compound dosing in presence of SAHA by caliper method relative to control; format: functional, Homo sapiens; conditions: read-out: TGI
Summary of the method: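 Male BALB/c-nu mice (5-6 weeks) inoculated subcutaneously in the right flank with 1 × 10^7 HEL cells. Randomized at day 10 (6 per group). Dosed IP daily for 16 days; controls received PBS with 5% DMSO. Tumors measured by caliper every three days (V = ab²/2) and body weight monitored. TGI calculated from final tumor weights versus control.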

[20] = Toxicity in BALB/c nu mouse xenografted with HEL cells assessed as change in body weight at 70 mg/kg/day, ip administered for 16 days and measured every day during compound dosing in presence of SAHA; format: organism-based; conditions: in vivo, 384 h
[21] = Drug level in tumor of BALB/c nu mouse xenografted with HEL cells at 100 mg/kg/day, ip administered for 5 days and measured 1 hr post-last dose by LC-MS/MS analysis; format: ADME, organism-based, Neoplasm; conditions: in vivo
Summary of the method: (§1)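 HEL-xenografted male BALB/c-nu mice dosed IP at 100 mg/kg/day for 5 days. Sacrificed 0.5, 1.0 and 4.0 h after the last dose. Plasma separated and stored at -80 °C. Tumors homogenized in normal saline (5:1 v/w) and sonicated. Samples deproteinized with methanol containing internal standard, centrifuged, diluted in methanol/acetonitrile and recentrifuged.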

[22] = Toxicity in BALB/c nu mouse xenografted with HEL cells assessed as injury to internal organs at 70 mg/kg/day, ip administered for 16 days and measured post-last dose in presence of SAHA; format: organism-based; conditions: in vivo, 384 h
[23] = molecular target: Histone deacetylase 2 (Homo sapiens, UniProt Q92769); conditions: A549, at 80 to 400 nM
[24] = molecular target: Tyrosine-protein kinase JAK2 (Homo sapiens, UniProt O60674); experiment: Inhibition of recombinant human JAK2 at 10 uM using Ulight-CAGAGAIETDKEYYTVKD as substrate measured after 60 mins by LANCE assay
[25] = molecular target: T2, Janus Kinase (JAK) (Homo sapiens) (UniProt P52333+P23458+O60674+P29597); experiment: Inhibition of JAK in human MDA-MB-231 cells assessed as decrease in upregulation of p-STAT3-Tyr705 level at 5 uM after 12 hrs in presence of ruxolitinib by Western blot analysis; format: cell-based
Summary of the method: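 MDA-MB-231 cells treated with compound or DMSO for 12 h, then lysed in SDS buffer and cleared by centrifugation. Lysate resolved by SDS-PAGE and transferred to nitrocellulose. Immunoblotted for p-STAT3 (Tyr705), total STAT3, acetyl-α-tubulin and acetyl-histone H3, with GAPDH as loading control. Detection by enhanced chemiluminescence.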

[26] = Drug level in BALB/c nu mouse xenografted with HEL cells at 100 mg/kg/day, ip administered for 5 days and measured after 0.5 to 4 hrs by LC-MS/MS analysis; format: ADME, organism-based; conditions: in vivo; summary of the method: as §1
[27] = Toxicity in BALB/c nu mouse xenografted with HEL cells assessed as change in body weight at 60 mg/kg/day, ip administered for 16 days and measured every day during compound dosing in presence of ruxolitinib; format: organism-based; conditions: in vivo, 384 h
[28] = Toxicity in BALB/c nu mouse xenografted with HEL cells assessed as injury to internal organs at 60 mg/kg/day, ip administered for 16 days and measured post-last dose in presence of ruxolitinib; format: organism-based; conditions: in vivo, 384 h
[29] = molecular target: T2, Janus Kinase (JAK) (Homo sapiens); experiment: Inhibition of JAK in human MDA-MB-231 cells assessed as downregulation of p-STAT3-Tyr705 level at 5 uM after 12 hrs by Western blot analysis

Sequence of Tyrosine-protein kinase JAK2 (O60674 whole entry): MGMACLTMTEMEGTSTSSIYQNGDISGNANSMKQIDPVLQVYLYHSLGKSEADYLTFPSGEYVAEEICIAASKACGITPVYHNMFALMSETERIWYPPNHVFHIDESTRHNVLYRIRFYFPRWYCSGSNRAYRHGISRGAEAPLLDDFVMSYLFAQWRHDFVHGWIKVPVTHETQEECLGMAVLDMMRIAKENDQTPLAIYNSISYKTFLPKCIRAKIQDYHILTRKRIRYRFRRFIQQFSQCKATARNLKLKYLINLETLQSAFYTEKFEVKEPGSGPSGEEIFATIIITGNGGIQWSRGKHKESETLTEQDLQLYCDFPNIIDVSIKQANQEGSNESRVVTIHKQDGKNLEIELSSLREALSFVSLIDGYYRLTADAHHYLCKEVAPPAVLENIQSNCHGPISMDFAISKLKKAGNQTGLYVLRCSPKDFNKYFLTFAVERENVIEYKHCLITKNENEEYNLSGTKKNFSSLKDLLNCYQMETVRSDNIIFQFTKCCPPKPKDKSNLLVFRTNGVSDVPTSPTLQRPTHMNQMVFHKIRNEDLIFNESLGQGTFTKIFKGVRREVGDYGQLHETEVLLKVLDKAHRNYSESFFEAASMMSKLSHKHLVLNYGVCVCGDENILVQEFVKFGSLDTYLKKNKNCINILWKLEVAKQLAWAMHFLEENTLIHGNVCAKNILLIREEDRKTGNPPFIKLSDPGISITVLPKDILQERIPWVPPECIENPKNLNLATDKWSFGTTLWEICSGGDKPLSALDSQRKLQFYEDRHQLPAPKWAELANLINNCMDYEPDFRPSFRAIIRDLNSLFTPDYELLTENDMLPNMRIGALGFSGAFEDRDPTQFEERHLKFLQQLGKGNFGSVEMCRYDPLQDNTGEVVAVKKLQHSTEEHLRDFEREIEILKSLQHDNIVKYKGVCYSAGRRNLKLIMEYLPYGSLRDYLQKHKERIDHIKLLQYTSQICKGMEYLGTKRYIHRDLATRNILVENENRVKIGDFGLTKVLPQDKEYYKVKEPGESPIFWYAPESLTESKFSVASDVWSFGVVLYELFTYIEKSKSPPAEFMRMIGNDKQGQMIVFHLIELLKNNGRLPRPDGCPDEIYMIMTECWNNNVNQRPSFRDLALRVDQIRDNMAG
Sequence of Histone deacetylase 2 (Q92769 whole entry): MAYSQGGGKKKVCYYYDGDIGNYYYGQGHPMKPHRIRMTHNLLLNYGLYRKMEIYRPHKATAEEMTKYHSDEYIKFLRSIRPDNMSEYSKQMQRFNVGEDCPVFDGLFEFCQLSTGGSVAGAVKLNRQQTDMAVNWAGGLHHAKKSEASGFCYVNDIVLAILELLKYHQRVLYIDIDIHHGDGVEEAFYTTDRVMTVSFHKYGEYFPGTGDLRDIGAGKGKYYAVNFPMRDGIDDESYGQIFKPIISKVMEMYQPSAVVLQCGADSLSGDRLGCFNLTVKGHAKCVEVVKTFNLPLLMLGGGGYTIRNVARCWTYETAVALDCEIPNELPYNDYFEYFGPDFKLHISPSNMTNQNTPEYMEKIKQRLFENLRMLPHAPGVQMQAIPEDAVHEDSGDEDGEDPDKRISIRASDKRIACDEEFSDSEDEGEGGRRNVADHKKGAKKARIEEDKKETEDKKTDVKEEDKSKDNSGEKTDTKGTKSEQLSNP

With `N#CC[C@H](C1CCCC1)n1cc(-c2ncnc3[nH]ccc23)cn1` [RUXOLITINIB] the IC50 [1] was 23200 nM, the IC50 [2] was 18600 nM and the IC50 [3] was 15 nM. It also gave an IC50 [4] of 15800 nM, an IC50 [5] of over 5000 nM and an IC50 [6] of 300 nM. For the same compound, the IC50 [7] was 1030 nM, the CI [8] was 0.48 and the CI [9] was 0.97. It also gave a viability at 1 µM ([10]; Homo sapiens, HEL, 24 h, read-out: Activity) of 79.4%, an Activity [11] of 8.08% and an Activity [12] of 11.7%. The Activity [13] was 0.85%, the viability at 1 µM ([14]; Homo sapiens, K562, 24 h, read-out: Activity) was 75.2% and the Activity [15] was 9.22%. For the same compound, the Activity [16] was 15.3%, the Activity [17] was 0.248% and the inhibition in vivo at 100 mg/kg/day [18] was 27%. The inhibition in vivo at 70 mg/kg/day [19] was 57%, the Activity [20] was “Non-Toxic” and the Drug uptake [21] was “Active”. For the same compound, the Activity [22] was “Non-Toxic” and the inhibition [23] was “Active”.

For `O=C(CCCCCCC(=O)Nc1ccccc1)NO` [VORINOSTAT], the inhibition [24] was “inactive”, the IC50 [4] was 400 nM and the inhibition [25] was “Active”. It also gave an Activity [10] of 32.1%, an Activity [11] of 21.3% and an Activity [12] of 44.6%. It also gave an Activity [13] of 2%, an Activity [14] of 67.6% and an Activity [15] of 14.5%. The Activity [16] was 17.3%, the Activity [17] was 0.73% and the Drug uptake [26] was “Active”. The Activity [27] was “Non-Toxic”, the Activity [28] was “Non-Toxic” and the Activity [29] was “Active”.

— ChEMBL document CHEMBL4346670, “Discovery of Novel Janus Kinase (JAK) and Histone Deacetylase (HDAC) Dual Inhibitors for the Treatment of Hematological Malignancies” (J Med Chem, 2019)
